The text below walks through data of ChEMBL document CHEMBL5696442, “Discovery of type II inhibitors of TGFβ-activated kinase 1 (TAK1) and mitogen-activated protein kinase kinase kinase kinase 2 (MAP4K2)” (J Med Chem, 2015).

Test [1] has as its target T1, Mitogen-activated protein kinase 12 (Homo sapiens) (UniProt P53778).
T1 sequence (whole entry): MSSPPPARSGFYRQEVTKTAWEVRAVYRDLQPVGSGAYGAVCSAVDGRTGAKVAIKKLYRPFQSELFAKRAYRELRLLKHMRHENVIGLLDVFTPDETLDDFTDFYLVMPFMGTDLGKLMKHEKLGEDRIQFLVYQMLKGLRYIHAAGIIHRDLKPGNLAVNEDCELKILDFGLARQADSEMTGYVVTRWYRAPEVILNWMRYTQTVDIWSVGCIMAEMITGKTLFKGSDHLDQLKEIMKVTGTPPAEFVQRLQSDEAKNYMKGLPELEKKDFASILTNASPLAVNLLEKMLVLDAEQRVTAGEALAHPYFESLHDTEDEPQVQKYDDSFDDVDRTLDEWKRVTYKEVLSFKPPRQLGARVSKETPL
Kind of test: Inhibition of p38 gamma Lys2 labeling site in human A-375 cells at 0.05 uM by KiNativ Profiling analysis relative to control. It counts as cell-based.

Test [2] deals with T2, Scaffold protein ILK (Homo sapiens) (UniProt Q13418).
T2 sequence (whole entry): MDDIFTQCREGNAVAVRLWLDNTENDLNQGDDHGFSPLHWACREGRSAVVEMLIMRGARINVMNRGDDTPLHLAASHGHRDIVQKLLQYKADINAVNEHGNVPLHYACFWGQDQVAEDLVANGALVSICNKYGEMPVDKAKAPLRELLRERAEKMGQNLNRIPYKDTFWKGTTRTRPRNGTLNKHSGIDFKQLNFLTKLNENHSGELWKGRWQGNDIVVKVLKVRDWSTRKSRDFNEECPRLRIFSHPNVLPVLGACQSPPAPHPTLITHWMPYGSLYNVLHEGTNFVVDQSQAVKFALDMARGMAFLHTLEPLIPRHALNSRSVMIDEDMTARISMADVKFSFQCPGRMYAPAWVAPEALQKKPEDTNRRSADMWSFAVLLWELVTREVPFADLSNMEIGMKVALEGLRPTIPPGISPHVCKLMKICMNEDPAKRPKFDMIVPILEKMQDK
The experiment in a line: Inhibition of ILK Lys1 labeling site in human A-375 cells at 5 uM by KiNativ Profiling analysis relative to control. The class given is cell-based.

The target in test [3] is Mitogen-activated protein kinase 14 (Homo sapiens, UniProt Q16539). Kind of test: Inhibition of p38 alpha (unknown origin) by KiNativ Profiling analysis.
Sequence of Mitogen-activated protein kinase 14 (Q16539 whole entry): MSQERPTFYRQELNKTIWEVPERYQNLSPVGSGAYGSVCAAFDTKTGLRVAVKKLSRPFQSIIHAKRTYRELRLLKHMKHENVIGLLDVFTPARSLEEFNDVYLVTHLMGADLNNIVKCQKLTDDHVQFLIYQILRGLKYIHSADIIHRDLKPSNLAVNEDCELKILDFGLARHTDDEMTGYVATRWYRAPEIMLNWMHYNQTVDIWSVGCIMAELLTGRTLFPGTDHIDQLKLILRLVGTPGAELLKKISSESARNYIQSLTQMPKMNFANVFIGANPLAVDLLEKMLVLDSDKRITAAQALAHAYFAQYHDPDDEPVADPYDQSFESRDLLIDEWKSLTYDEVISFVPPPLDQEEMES
Test [4] concerns the target Aurora kinase B (Homo sapiens) (UniProt Q96GD4). Kind of test: Inhibition of AurB ATP Loop labeling site in human A-375 cells at 0.5 uM by KiNativ Profiling analysis relative to control. It counts as cell-based. In a few lines: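 Live A375 melanoma cells were treated with compound at 5 or 0.5 μM, then lysed. The lysates were labeled with a lysine-reactive ATP or ADP-biotin probe. Kinase protection from probe labeling was measured by KiNativ.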

The target of test [5] is T3, Serine/threonine-protein kinase Chk1 (Homo sapiens) (UniProt O14757).
T3 sequence (whole entry): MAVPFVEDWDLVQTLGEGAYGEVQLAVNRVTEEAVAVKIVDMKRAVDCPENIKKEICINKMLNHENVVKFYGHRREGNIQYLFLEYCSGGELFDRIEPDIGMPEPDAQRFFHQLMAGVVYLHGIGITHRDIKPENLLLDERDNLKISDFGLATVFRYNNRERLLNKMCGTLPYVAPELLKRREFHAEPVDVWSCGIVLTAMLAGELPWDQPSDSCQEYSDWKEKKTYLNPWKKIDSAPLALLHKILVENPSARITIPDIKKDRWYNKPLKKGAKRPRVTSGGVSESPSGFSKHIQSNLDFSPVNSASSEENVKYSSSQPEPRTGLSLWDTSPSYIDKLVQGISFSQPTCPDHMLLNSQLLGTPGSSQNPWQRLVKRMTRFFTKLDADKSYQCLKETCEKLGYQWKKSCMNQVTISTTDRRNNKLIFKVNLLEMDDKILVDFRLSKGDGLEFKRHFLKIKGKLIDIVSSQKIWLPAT
Kind of test: Inhibition of CHK1 Lys2 labeling site harbouring DIKPENLLLDER in human A-375 cells at 0.5 uM by KiNativ Profiling analysis relative to control. The class given is cell-based. The procedure, abridged: (§1)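 Live A375 melanoma cells were treated with compound at 5 or 0.5 μM. The cells were then lysed, and the lysates were labeled with a lysine-reactive ATP or ADP-biotin acyl probe (KiNativ). Inhibition is the compound's protection of each kinase labeling-site peptide from probe labeling, relative to untreated control.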

The target of test [6] is Mitogen-activated protein kinase kinase kinase kinase 4 (Homo sapiens, UniProt O95819). The experiment in a line: Inhibition of ZC1/HGK Lys1 labeling site in human A-375 cells at 0.5 uM by KiNativ Profiling analysis relative to control. The class given is cell-based.
Sequence of Mitogen-activated protein kinase kinase kinase kinase 4 (O95819 2-1239 limits assumed): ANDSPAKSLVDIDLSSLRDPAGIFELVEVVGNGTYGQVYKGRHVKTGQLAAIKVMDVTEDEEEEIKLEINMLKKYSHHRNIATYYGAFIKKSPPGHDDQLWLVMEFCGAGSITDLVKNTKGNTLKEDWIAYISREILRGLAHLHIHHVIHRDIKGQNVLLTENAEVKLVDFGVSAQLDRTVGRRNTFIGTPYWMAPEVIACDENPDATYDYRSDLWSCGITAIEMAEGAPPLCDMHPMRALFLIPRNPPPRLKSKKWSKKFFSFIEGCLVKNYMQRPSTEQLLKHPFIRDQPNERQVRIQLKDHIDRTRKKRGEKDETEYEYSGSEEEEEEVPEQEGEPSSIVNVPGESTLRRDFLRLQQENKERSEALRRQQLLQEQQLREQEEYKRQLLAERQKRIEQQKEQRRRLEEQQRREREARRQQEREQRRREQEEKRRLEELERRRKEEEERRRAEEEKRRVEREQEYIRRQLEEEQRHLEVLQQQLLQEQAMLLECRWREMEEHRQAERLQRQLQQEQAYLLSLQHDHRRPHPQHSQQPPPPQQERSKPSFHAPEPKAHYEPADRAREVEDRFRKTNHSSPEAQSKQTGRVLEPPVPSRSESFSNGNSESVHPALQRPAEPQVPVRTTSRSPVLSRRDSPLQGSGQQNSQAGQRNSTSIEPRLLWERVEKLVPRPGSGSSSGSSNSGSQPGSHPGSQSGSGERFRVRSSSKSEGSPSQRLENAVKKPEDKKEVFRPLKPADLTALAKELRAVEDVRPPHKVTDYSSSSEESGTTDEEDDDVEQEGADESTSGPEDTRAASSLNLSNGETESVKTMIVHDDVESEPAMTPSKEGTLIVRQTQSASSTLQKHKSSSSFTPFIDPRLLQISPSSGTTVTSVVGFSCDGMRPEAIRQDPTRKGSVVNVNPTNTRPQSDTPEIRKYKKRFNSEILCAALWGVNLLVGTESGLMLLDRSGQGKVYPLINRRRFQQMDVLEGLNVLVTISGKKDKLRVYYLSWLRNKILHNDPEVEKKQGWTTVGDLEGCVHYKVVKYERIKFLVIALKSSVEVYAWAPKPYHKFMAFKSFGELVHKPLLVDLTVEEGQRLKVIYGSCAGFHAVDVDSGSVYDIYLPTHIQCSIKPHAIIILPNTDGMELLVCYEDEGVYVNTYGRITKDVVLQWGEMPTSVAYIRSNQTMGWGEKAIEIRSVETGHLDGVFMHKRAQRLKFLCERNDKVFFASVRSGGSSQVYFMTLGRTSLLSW
Test [7] concerns the target Cyclin-dependent kinase 11B (Homo sapiens) (UniProt P21127). Kind of test: Inhibition of CDK11 Lys2 labeling site in human A-375 cells at 5 uM by KiNativ Profiling analysis relative to control. The class given is cell-based. In a few lines: as §1
For test [8], the target named is Serine/threonine-protein kinase 38 (Homo sapiens) (UniProt Q15208). Kind of test: Inhibition of NDR1 Lys2 labeling site in human A-375 cells at 0.5 uM by KiNativ Profiling analysis relative to control. The class given is cell-based.
Sequence of Serine/threonine-protein kinase 38 (Homo sapiens) (Q15208 2-465 limits assumed): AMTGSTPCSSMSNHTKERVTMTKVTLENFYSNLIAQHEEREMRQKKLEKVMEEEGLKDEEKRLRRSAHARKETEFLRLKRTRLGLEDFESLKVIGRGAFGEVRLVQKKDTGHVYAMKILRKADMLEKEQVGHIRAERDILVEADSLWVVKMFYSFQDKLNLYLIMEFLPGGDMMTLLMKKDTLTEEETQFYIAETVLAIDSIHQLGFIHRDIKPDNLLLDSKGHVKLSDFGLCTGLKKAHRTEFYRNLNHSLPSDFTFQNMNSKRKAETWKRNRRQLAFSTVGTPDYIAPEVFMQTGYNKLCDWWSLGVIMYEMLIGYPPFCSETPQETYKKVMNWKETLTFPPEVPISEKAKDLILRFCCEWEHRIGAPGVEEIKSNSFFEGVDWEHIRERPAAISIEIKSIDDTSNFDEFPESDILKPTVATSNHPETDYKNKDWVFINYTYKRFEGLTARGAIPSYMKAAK

Sequence of Aurora kinase B (Homo sapiens) (Q96GD4 whole entry): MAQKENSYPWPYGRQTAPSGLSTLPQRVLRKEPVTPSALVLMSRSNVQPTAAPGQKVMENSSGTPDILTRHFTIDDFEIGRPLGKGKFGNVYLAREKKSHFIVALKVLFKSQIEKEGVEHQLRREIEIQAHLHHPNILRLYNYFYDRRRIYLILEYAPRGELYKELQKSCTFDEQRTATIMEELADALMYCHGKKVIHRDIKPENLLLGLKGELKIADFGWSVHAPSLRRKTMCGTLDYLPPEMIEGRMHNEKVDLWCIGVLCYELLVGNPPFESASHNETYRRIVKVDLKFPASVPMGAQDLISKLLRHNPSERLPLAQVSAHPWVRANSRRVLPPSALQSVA
Sequence of Cyclin-dependent kinase 11B (Homo sapiens) (P21127 whole entry): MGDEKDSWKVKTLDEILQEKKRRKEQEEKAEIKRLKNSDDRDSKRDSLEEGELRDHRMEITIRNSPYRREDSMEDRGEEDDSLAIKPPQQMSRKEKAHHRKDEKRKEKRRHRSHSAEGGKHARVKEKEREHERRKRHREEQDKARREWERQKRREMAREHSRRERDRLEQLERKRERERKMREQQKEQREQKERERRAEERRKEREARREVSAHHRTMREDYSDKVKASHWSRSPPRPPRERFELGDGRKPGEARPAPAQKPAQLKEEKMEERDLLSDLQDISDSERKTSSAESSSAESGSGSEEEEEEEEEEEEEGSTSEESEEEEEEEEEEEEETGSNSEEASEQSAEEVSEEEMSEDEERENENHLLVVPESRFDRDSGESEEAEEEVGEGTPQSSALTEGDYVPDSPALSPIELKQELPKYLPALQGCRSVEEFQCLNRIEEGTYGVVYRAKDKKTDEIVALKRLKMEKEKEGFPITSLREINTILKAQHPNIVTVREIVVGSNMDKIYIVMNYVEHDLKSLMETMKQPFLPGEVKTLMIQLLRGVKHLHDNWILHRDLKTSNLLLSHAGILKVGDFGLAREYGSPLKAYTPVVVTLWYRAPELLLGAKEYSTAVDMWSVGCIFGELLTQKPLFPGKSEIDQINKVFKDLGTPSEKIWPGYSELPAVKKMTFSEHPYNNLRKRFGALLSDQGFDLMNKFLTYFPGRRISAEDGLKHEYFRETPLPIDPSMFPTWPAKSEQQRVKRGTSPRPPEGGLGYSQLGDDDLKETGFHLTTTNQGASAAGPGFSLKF

Turning to `CCN1CCN(Cc2ccc(NC(=O)c3ccc(C)c(/C=C/c4cnc5[nH]ccc5c4OC)c3)cc2C(F)(F)F)CC1`, the inhibition was 24.3% in test [1]; -8.7% in test [2]; 30.2% in test [4]; 19.4% in test [5]; 26.3% in test [6]; 16.9% in test [7]. The inhibition in test [8] was found to be 30.6%. In test [3], half-maximal inhibition (IC50) was put at 0.238 µM.
As to `CCN1CCN(Cc2ccc(NC(=O)c3ccc(C)c(Oc4ccnc5[nH]ccc45)c3)cc2C(F)(F)F)CC1`, the inhibition in test [1] is 64.9%; in test [2], -9.9%; in test [4], 31.2%; in test [5], 45.2%; in test [6], 75.6%; in test [7] it was 18%. Besides, the inhibition in test [8] amounted to 33.9%. Also, the IC50 in test [3] is 0.102 µM.
